ChEMBL document CHEMBL3352401, “Synthesis and antiviral activity of new phenylimidazopyridines and N-benzylidenequinolinamines derived by molecular simplification of phenylimidazo[4,5-g]quinolines” (Eur J Med Chem, 2014)

How the values were obtained:
[1] = Antiviral activity against Bovine viral diarrhea virus 1-NADL ATCC VR-534 infected in MDBK cells assessed as protection from virus-induced cytopathogenicity after 3 to 4 days by MTT method; type: functional, cell-based; conditions: Bovine viral diarrhea virus isolates and strains, ATCC VR-534, MDBK
Summary of the method: (§1)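 Confluent monolayers grown overnight (BHK-21 at 5×10⁴ cells/well for YFV and Reo-1; MDBK at 3×10⁴ cells/well for BVDV). Infection at m.o.i. 0.01 for 2 h in maintenance MEM-Earle with 0.5% inactivated FBS, then serial compound dilutions added. Viability read by MTT after 3–4 days at 37 °C. EC50 taken from linear regression against untreated controls.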

[2] = Cytotoxicity against mock-infected bovine MDBK cells assessed as reduction in proliferation after 72 hrs by MTT method; type: cell-based, Bos taurus; conditions: cattle
Summary of the method: (§2)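 MDBK and BHK cells seeded at 6 × 10⁵ and 1 × 10⁶ cells/mL respectively. Medium was MEM-Earle with L-glutamine, 1 mM pyruvate and kanamycin, plus 10% horse serum (MDBK) or 10% FBS (BHK). Cells exposed to serial compound dilutions at 37 °C, 5% CO₂; MTT viability read at 72 h. CC50 by linear regression versus untreated controls.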

[3] = Cytotoxicity against mock-infected human MT4 cells assessed as reduction in proliferation after 96 hrs by MTT method; type: cell-based
Summary of the method: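 Exponentially growing MT-4 cells seeded at 1 × 10⁵ cells/mL in RPMI-1640 with 10% FBS, penicillin and streptomycin. Held 96 h at 37 °C, 5% CO₂ with or without serial compound dilutions; viability by MTT. Compounds dissolved in DMSO at 100 mM stock, then diluted in medium. CC50 by linear regression.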

[4] = tested on: Human immunodeficiency virus 1; assay: Antiviral activity against HIV-13B infected in MT4 cells assessed as protection from virus-induced cytopathogenicity after 4 days by MTT method; type: functional, organism-based; conditions: Human immunodeficiency virus 1, 3B, MT4, 96 h
Summary of the method: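 HIV-1 IIIB, taken from persistently infected H9/IIIB supernatant. MT-4 cells (1×10⁴/well) in RPMI with serial compound dilutions, infected with 100 CCID50 (m.o.i. 0.01). Viability by MTT after 4 days at 37 °C. EC50 = 50% protection from cytopathogenicity, by linear regression against untreated controls. Compounds kept as 100 mM DMSO stocks, diluted in medium.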

[5] = Cytotoxicity against mock-infected hamster BHK21 cells assessed as reduction in proliferation after 72 hrs by MTT method; type: cell-based, Mesocricetus auratus, BHK-21; summary of the method: as §2
Yellow fever virus = assay: Antiviral activity against Yellow fever virus 17D Stamaril Pasteur J07B01 infected in BHK21 cells assessed as protection from virus-induced cytopathogenicity after 3 to 4 days by MTT method; type: functional, cell-based; conditions: Stamaril Pasteur J07B01, BHK-21; summary of the method: as §1
[6] = Antiviral activity against Simian virus 12 3651 (ATCC VR- 214) infected in BHK21 cells assessed as protection from virus-induced cytopathogenicity after 3 to 4 days by MTT method; type: functional, cell-based; conditions: BHK-21; summary of the method: as §1
[7] = Cytotoxicity against mock-infected African green monkey Vero 76 cells assessed as reduction in proliferation after 48 to 96 hrs by MTT method; type: cell-based; conditions: chlorocebus sabaeus, Vero 76 cells (mock-infected)
Summary of the method: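 Vero-76 cells seeded at 4 × 10⁵ cells/mL in D-MEM with L-glutamine, kanamycin and 10% FBS. Incubated at 37 °C, 5% CO₂, with or without serial dilutions of compound; viability read by MTT after 48–96 h. Run in parallel with antiviral assays. CC50 obtained by linear regression of % of untreated control.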

Coxsackievirus B5 = assay: Antiviral activity against Coxsackievirus B5 Faulkner (ATCC VR-185) infected in Vero 76 cells after 3 days by plaque reduction assays; type: functional, organism-based; conditions: Enterovirus B, Vero 76, 72 h
[8] = tested on: Human poliovirus 1 strain Sabin; assay: Antiviral activity against Poliovirus 1 strain Sabin ATCC VR-1562 infected in Vero 76 cells after 2 days by plaque reduction assays; type: functional, organism-based; conditions: Enterovirus C, ATCC VR-1562, Vero 76, 48 h
[9] = Antiviral activity against Human respiratory syncytial virus A2 ATCC VR-1540 infected in Vero 76 cells after 5 days by plaque reduction assays; type: functional, cell-based; conditions: ATCC VR-1540, Vero 76, 120 h
[10] = tested on: Vesicular stomatitis Indiana virus; assay: Antiviral activity against Vesicular stomatitis Indiana virus ATCC VR 158 infected in Vero 76 cells after 2 days by plaque reduction assays; type: functional, organism-based; conditions: ATCC VR 158, Vero 76, 48 h
[11] = Antiviral activity against Vaccinia virus Lister ATCC VR-1549 infected in Vero 76 cells after 3 days by plaque reduction assays; type: functional, cell-based; conditions: ATCC VR-1549, Vero 76, 72 h
Human alphaherpesvirus 1 = assay: Antiviral activity against Human herpesvirus 1 strain KOS ATCC VR- 1493 infected in Vero 76 cells after 3 days by plaque reduction assays; type: functional, organism-based; conditions: Human alphaherpesvirus 1, KOS ATCC VR1493, Vero 76, 72 h

Compound	EC50 [1]	CC50 at 72 h [2]	CC50 at 96 h [3]	EC50 [4]	CC50 at 72 h [5]	EC50 (Yellow fever virus)	EC50 [6]	CC50 [7]	EC50 (Coxsackievirus B5)	EC50 [8]	EC50 [9]	EC50 [10]	EC50 [11]	EC50 (Human alphaherpesvirus 1)
O=[N+]([O-])c1ccc(-c2nc3cc4cccnc4c(Cl)c3[nH]2)cc1	1.2 µM	> 100 µM	> 100 µM	> 100 µM	> 100 µM	> 100 µM	> 100 µM	> 100 µM	> 100 µM	> 100 µM	> 100 µM	> 100 µM	> 100 µM	> 44 µM
N#Cc1ccc(-c2nc3cccnc3[nH]2)cc1	> 100 µM	> 100 µM	> 100 µM	> 100 µM	> 100 µM	> 100 µM	> 100 µM	> 100 µM	> 100 µM	> 100 µM	> 100 µM	> 100 µM	> 100 µM	> 100 µM
CC(=O)c1ccc(-c2nc3cccnc3[nH]2)cc1	65 µM	> 100 µM	> 100 µM	> 100 µM	> 100 µM	> 100 µM	> 100 µM	> 100 µM	> 100 µM	> 100 µM	> 100 µM	> 100 µM	> 100 µM	> 100 µM
CC(=O)c1ccc(-c2nc3cc(Br)cnc3[nH]2)cc1	> 100 µM	> 100 µM	28 µM	28 µM	> 100 µM	> 100 µM	> 100 µM	50 µM	> 50 µM	> 50 µM	> 50 µM	> 50 µM	> 50 µM	> 50 µM
FC(F)(F)c1ccc(-c2nc3cccnc3[nH]2)cc1	> 100 µM	> 100 µM	> 100 µM	> 100 µM	> 100 µM	> 100 µM	> 100 µM	> 100 µM	18 µM	> 100 µM	> 100 µM	> 100 µM	> 100 µM	> 100 µM
FC(F)(F)c1ccc(-c2nc3cc(Br)cnc3[nH]2)cc1	> 100 µM	> 100 µM	> 100 µM	> 100 µM	> 100 µM	> 100 µM	> 100 µM	> 100 µM	> 100 µM	> 100 µM	> 100 µM	> 100 µM	4 µM	> 100 µM
c1cnc2[nH]c(-c3ccoc3)nc2c1	> 100 µM	> 100 µM	> 100 µM	> 100 µM	> 100 µM	> 100 µM	> 100 µM	> 100 µM	> 100 µM	> 100 µM	> 100 µM	> 100 µM	> 100 µM	> 100 µM
Brc1cnc2[nH]c(-c3ccoc3)nc2c1	40 µM	40 µM	20 µM	20 µM	> 100 µM	> 100 µM	> 100 µM	40 µM	> 40 µM	> 40 µM	> 40 µM	> 40 µM	> 40 µM	> 40 µM
c1cnc2[nH]c(C3CCCCC3)nc2c1	> 100 µM	> 100 µM	> 100 µM	> 100 µM	> 100 µM	> 100 µM	> 100 µM	> 100 µM	86 µM	> 100 µM	> 100 µM	> 100 µM	> 100 µM	> 100 µM
Brc1cnc2[nH]c(C3CCCCC3)nc2c1	> 100 µM	> 100 µM	> 100 µM	> 100 µM	> 100 µM	> 100 µM	> 100 µM	> 100 µM	20 µM	> 100 µM	> 100 µM	> 100 µM	16 µM	> 100 µM
N#Cc1ccc(-c2nc3ccncc3[nH]2)cc1	9 µM	> 100 µM	> 100 µM	> 100 µM	> 100 µM	> 100 µM	> 100 µM	> 100 µM	> 100 µM	> 100 µM	> 100 µM	> 100 µM	56 µM	> 100 µM
